Test results reported in ChEMBL document CHEMBL1127678, “Dianilinophthalimides: potent and selective, ATP-competitive inhibitors of the EGF-receptor protein tyrosine kinase” (J Med Chem, 1994).

Legend:
Protein kinase C (PKC) = assay: Inhibitory activity was determined against protein kinase C (PKC) from porcine brain; design: species or system Sus scrofa
[1] = target: cAMP-dependent protein kinase alpha-catalytic subunit (Oryctolagus cuniculus, UniProt Q95J97); assay: Inhibitory activity was determined against protein kinase A (PKA) of rabbit
Outline: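 PKA from rabbit muscle, kemptide (0.1 mg/mL) as substrate; compounds in DMSO (1% final).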

[2] = target: Proto-oncogene tyrosine-protein kinase Src (Homo sapiens, UniProt P12931); assay: Inhibitory activity against c-src tyrosine kinase
[3] = target: Tyrosine-protein kinase ABL (Homo sapiens, UniProt P00519+P42684); assay: Inhibitory activity against v-abl tyrosine kinase; type: protein assay
[4] = target: Epidermal growth factor receptor (Homo sapiens, UniProt P00533); assay: Inhibitory activity against recombinant tyrosine kinase EGF-R (EGF-R ICD)
[5] = target: T1, Platelet-derived growth factor receptor (Mus musculus, UniProt P05622+P26618); assay: (§1) Inhibition of PDGF-dependent autophosphorylation of PDGF-R in mouse BALB/c3T3 cells; type: functional, cell-based
[6] = Inhibition of BALB/MK mouse epidermal keratinocyte proliferation; type: functional
Outline: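 Mouse BALB/MK keratinocytes (EGF-dependent; kept in calcium-free DMEM/HAM's F12 1:1 with 5% FCS and EGF 5 ng/mL), 10^4 cells/well, seeded and incubated overnight. Serial dilutions added in DMSO (1% final), then 5-day incubation. Cell number by methylene blue staining.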

[7] = target: T1, Platelet-derived growth factor receptor; assay: as §1; type: functional, cell-based; remark: listed apart in the source
Outline: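 Confluent BALB/c 3T3 cells (collagen-coated wells, 3–5 days, no medium change) in DMEM with 1 mg/mL BSA; serially diluted compound for 2 h, then PDGF 50 ng/mL for 10 min. Cells were methanol-fixed, and phosphotyrosine was detected by ELISA (anti-pTyr 4G10, ABC-AP, p-nitrophenyl phosphate, 405 nm).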

Sequence of Proto-oncogene tyrosine-protein kinase Src (P12931 2-536 limits assumed): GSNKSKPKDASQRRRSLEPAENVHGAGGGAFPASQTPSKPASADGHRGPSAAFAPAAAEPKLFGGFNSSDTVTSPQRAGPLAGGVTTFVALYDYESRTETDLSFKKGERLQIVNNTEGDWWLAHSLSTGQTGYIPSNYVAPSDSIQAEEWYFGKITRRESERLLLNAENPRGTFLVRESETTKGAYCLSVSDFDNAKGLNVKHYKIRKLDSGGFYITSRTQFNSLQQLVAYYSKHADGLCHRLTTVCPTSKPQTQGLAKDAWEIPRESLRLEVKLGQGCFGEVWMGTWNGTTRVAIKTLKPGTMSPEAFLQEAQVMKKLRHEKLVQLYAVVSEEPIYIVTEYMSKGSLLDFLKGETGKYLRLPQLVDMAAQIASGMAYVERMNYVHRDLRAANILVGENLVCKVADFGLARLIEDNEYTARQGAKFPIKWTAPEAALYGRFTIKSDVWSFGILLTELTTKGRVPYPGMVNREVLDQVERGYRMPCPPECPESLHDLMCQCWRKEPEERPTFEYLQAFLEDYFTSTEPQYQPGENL
Sequence of Epidermal growth factor receptor (P00533 whole entry): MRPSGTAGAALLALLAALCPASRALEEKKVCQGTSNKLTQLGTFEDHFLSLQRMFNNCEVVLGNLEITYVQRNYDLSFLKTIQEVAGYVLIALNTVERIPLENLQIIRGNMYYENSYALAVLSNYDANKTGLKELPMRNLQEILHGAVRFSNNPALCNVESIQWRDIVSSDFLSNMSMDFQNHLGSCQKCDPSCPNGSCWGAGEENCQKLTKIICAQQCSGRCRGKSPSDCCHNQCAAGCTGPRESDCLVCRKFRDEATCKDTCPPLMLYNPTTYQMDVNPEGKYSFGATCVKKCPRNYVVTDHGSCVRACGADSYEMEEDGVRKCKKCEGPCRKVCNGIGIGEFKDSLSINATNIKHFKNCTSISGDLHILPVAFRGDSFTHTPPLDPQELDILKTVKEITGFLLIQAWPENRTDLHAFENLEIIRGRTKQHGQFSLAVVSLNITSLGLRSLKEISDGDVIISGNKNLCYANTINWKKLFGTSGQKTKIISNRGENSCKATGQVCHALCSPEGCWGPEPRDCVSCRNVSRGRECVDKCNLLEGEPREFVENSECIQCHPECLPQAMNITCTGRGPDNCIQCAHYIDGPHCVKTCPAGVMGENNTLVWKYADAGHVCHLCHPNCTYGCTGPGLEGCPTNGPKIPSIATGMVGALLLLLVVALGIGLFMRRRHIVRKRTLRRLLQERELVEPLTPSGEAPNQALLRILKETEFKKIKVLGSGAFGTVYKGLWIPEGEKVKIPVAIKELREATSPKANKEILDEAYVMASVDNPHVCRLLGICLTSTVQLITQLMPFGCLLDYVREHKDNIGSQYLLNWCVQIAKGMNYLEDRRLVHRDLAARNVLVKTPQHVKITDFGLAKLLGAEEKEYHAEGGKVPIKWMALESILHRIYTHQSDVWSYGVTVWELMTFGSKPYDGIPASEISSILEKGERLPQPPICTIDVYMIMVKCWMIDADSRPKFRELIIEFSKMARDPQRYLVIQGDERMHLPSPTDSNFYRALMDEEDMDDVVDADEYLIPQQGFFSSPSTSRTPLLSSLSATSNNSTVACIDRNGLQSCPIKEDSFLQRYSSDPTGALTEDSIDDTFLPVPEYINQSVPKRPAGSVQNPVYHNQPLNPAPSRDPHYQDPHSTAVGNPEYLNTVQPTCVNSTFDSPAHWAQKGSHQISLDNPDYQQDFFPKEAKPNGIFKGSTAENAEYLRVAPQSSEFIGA

Row | SMILES | IC50 (Protein kinase C (PKC)) | IC50 [1] | IC50 [2] | IC50 [3] | IC50 [4] | IC50 [5] | IC50 [7] | IC50 [6]
1 | O=C1NC(=O)c2cc(Nc3ccc(O)cc3)c(Nc3ccc(O)cc3)cc21 | 75 µM | > 500 µM | 8 µM | 12 µM |  |  |  | 
2 | N#Cc1ccc(Nc2cc3c(cc2Nc2ccc(C#N)cc2)C(=O)NC3=O)cc1 | > 100 µM | > 500 µM |  |  |  |  |  | 
3 | CN(c1ccccc1)c1cc2c(cc1N(C)c1ccccc1)C(=O)NC2=O | > 500 µM | > 500 µM | > 100 µM | > 50 µM |  |  |  | 
4 | CC(=O)N(c1ccccc1)c1cc2c(cc1Nc1ccccc1)C(=O)NC2=O | > 100 µM | > 500 µM |  |  |  | > 100 µM |  | 
5 | COc1ccc(Nc2cc3c(cc2Nc2ccc(OC)cc2)C(=O)NC3=O)cc1 | 460 µM | > 500 µM |  | > 50 µM |  | > 100 µM |  | 
6 | CN(c1ccccc1)c1cc2c(cc1Nc1ccccc1)C(=O)NC2=O | > 500 µM | > 500 µM | 1 µM | > 50 µM |  |  |  | 
7 | Cc1ccc(Nc2cc3c(cc2Nc2ccc(C)cc2)C(=O)NC3=O)cc1 | > 100 µM | > 500 µM | > 100 µM | > 100 µM |  | > 100 µM |  | 
8 | O=C1NC(=O)c2cc(Nc3ccc(-c4ccccc4)cc3)c(Nc3ccc(-c4ccccc4)cc3)cc21 | > 500 µM | > 500 µM |  |  |  | > 100 µM |  | 
9 | CN1C(=O)c2cc(Nc3ccccc3)c(Nc3ccccc3)cc2C1=O | > 100 µM | > 500 µM |  |  |  | > 100 µM |  | 
10 | COc1ccc(Nc2cc3c(cc2Nc2ccccc2)C(=O)NC3=O)cc1 | > 100 µM | > 500 µM | 64 µM | > 100 µM |  | > 100 µM |  | 
11 | O=C1NC(=O)c2cc(Nc3ccc(I)cc3)c(Nc3ccc(I)cc3)cc21 | > 500 µM | > 500 µM |  |  |  |  |  | 
12 | COC(=O)c1cc(Nc2ccccc2)c(Nc2ccccc2)cc1C(=O)OC | > 500 µM | > 500 µM |  |  |  |  |  | 
13 | O=C1NC(=O)c2cc(Sc3ccccc3)c(Sc3ccccc3)cc21 | > 50 µM | > 500 µM |  |  |  |  |  | 
14 | O=C1NC(=O)C(c2c[nH]c3ccccc23)=C1c1c[nH]c2ccccc12 [RO-316233] | 0.19 µM |  |  | 20 µM |  |  |  | 
15 | O=C1NC(=O)c2c1c1c3ccccc3[nH]c1c1[nH]c3ccccc3c21 [STAUROSPORINE AGLYCON] |  | > 10 µM |  |  |  |  |  | 

Further lines, with some results ahead:

Row | IC50 (Protein kinase C (PKC)) | IC50 [1] | IC50 [2] | IC50 [3] | IC50 [4] | IC50 [5] | IC50 [7] | SMILES | IC50 [6]
16 | 270 µM | > 500 µM | > 50 µM | > 50 µM |  |  |  | O=C1NC(=O)c2cc3c(cc21)N(c1ccccc1)CCN3c1ccccc1 | 
17 | > 100 µM | > 500 µM | > 50 µM | > 50 µM | > 50 µM |  |  | O=C1NC(=O)c2cc(NC3CCCCC3)c(NC3CCCCC3)cc21 | 
18 | > 100 µM | > 500 µM |  |  |  | > 100 µM |  | O=C1c2cc(Nc3ccccc3)c(Nc3ccccc3)cc2C(=O)N1c1ccccc1 | > 50 µM
19 | > 500 µM | > 500 µM |  |  |  |  |  | COC(=O)c1cc(Nc2ccc(F)cc2)c(Nc2ccc(F)cc2)cc1C(=O)OC | 
20 | > 500 µM | > 500 µM | > 100 µM | > 50 µM |  |  |  | CCN(CC)c1ccc(Nc2cc3c(cc2Nc2ccc(N(CC)CC)cc2)C(=O)NC3=O)cc1 | 
21 | 32 µM | > 500 µM | 50 µM | > 50 µM |  | 100 µM |  | O=C1NC(=O)c2cc(Nc3ccc(F)cc3)c(Nc3ccc(F)cc3)cc21 [CGP-53353] | 
22 | 80 µM | > 500 µM | 16 µM | > 50 µM |  |  | 100 µM | O=C1NC(=O)c2cc(Nc3ccccc3)c(Nc3ccccc3)cc21 [DAPH] | 
